Test results published in paper PMC6203112 (International Journal of Chronic Obstructive Pulmonary …, 2018).
Marks after values point to notes of the source that are not given here.

Tests used:
[1] = Study 1 Part 1: single ascending dose PK via SDDPI; format: in vivo; conditions: human, plasma, inhaled
How it was run: (§1)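 Blood was collected in lithium heparin, chilled on ice, and centrifuged at 2,000 ×g for 15 min at ~4°C. Plasma was stabilised with 1 M citric acid (100 µL per 1 mL plasma) and stored at ≤−65°C. After solid-phase extraction, samples were assayed by validated LC-MS/MS with heated electrospray and a deuterated internal standard (LLOQ 10 pg/mL). PK parameters were derived non-compartmentally.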

[2] = Study 1 Part 2: repeat ascending dose; format: in vivo, human; conditions: SDDPI; for CL/F / Racc / AUC(0-t): geometric mean (% CV); for AUC(0-t) / Tmax: human, plasma, inhaled; for AUC(0-t): AUC0–24 h; for Tmax: median (range)
How it was run: as §1

[3] = Study 2 Part 1: single ascending dose PK via MDDPI; format: in vivo; conditions: human, plasma, inhaled
How it was run: as §1

[4] = Study 2 Part 2: repeat ascending dose; format: in vivo, human; conditions: MDDPI; for Racc / CL/F / AUC(0-t): geometric mean (% CV); for AUC(0-t) / Tmax: human, plasma, inhaled; for Tmax: median (range)
How it was run: as §1

CS(=O)(=O)Nc1ccc(C(=O)O[C@@H](Cc2c(Cl)c[n+]([O-])cc2Cl)c2ccc(OC(F)F)c(OCC3CC3)c2)cc1OCC1CC1 [CHF6001]
half-life [1]: 30 to 45 h | AUC(0-t) ([1]; 20 ug): 0.0316 ng·h/mL | Cmax ([1]; 20 ug): 0.0189 ng/mL | half-life ([1]; 20 ug): 5.6 h | AUC(0-t) ([1]; 100 ug): 1.48 ng·h/mL | Cmax ([1]; 100 ug): 0.0638 ng/mL | half-life ([1]; 100 ug): 28.2 h | AUC(0-t) ([1]; 200 ug): 2.78 ng·h/mL | Cmax ([1]; 200 ug): 0.14 ng/mL | half-life ([1]; 200 ug): 30.1 h | AUC(0-t) ([1]; 400 ug): 5.38 ng·h/mL | Cmax ([1]; 400 ug): 0.195 ng/mL | half-life ([1]; 400 ug): 45.3 h | AUC(0-t) ([1]; 800 ug): 10.6 ng·h/mL | Cmax ([1]; 800 ug): 0.432 ng/mL | half-life ([1]; 800 ug): 26.3 h | AUC(0-t) ([1]; 1600 µg): 18 ng·h/mL | Cmax ([1]; 1600 µg): 0.73 ng/mL | half-life ([1]; 1600 µg): 27.4 h | AUC(0-t) ([1]; 2000 µg): 25.6 ng·h/mL | Cmax ([1]; 2000 µg): 0.983 ng/mL | half-life ([1]; 2000 µg): 37.3 h | CL/F ([2]; 100 µg OD, Day 7, N=7): 723 (41.1) mL/min | Racc ([2]; 100 µg OD, Day 7, N=7): 2.89 (16.6) | CL/F ([2]; 300 µg OD, Day 7, N=8): 860 (44.7) mL/min | Racc ([2]; 300 µg OD, Day 7, N=8): 2.49 (31.8) | CL/F ([2]; 600 µg OD, Day 7, N=9): 956 (28.2) mL/min | Racc ([2]; 600 µg OD, Day 7, N=9): 2.47 (20.2) | CL/F ([2]; 1,200 µg OD, Day 7, N=9): 772 (26.6) mL/min | Racc ([2]; 1,200 µg OD, Day 7, N=9): 2.74 (28.2) | CL/F ([2]; 1,600 µg OD, Day 7, N=6): 910 (17.0) mL/min | Racc ([2]; 1,600 µg OD, Day 7, N=6): 2.75 (16.5) | AUC(0-t) ([2]; 100 ug, 100 µg OD, Day 1, N=7): 0.796 ng·h/mL | AUC(0-t) ([2]; 100 ug, 100 µg OD, Day 7, N=7): 2.3 ng·h/mL | Tmax ([2]; 100 ug, 100 µg OD, Day 1, N=7): 1.5 h | Tmax ([2]; 100 ug, 100 µg OD, Day 7, N=7): 1 h | AUC(0-t) ([2]; 300 ug, 300 µg OD, Day 1, N=8): 2.34 ng·h/mL | AUC(0-t) ([2]; 300 ug, 300 µg OD, Day 7, N=8): 5.82 ng·h/mL | Tmax ([2]; 300 ug, 300 µg OD, Day 1, N=8): 2 h | Tmax ([2]; 300 ug, 300 µg OD, Day 7, N=8): 1 h | AUC(0-t) ([2]; 600 ug, 600 µg OD, Day 1, N=9): 4.24 ng·h/mL | AUC(0-t) ([2]; 600 ug, 600 µg OD, Day 7, N=9): 10.5 ng·h/mL | Tmax ([2]; 600 ug, 600 µg OD, Day 1, N=9): 1.5 h | Tmax ([2]; 600 ug, 600 µg OD, Day 7, N=9): 2 h | Tmax [3]: 3 h | AUC(0-t) ([3]; 2400 µg): 35.2 ng·h/mL | Cmax ([3]; 2400 µg): 1.23 ng/mL | Tmax ([3]; 2400 µg): 3 h | half-life ([3]; 2400 µg): 49.1 h | AUC(0-t) ([3]; 4000 µg): 75.8 ng·h/mL | Cmax ([3]; 4000 µg): 2.55 ng/mL | Tmax ([3]; 4000 µg): 3 h | half-life ([3]; 4000 µg): 44 h | AUC(0-t) ([3]; 4800 µg): 77.4 ng·h/mL | Cmax ([3]; 4800 µg): 2.72 ng/mL | Tmax ([3]; 4800 µg): 3 h | half-life ([3]; 4800 µg): 40 h | Racc ([4]; 1,200 µg BID, Day 14, N=9): 6.66 (38.4) | CL/F ([4]; 1,200 µg BID, Day 14, n=8): 588 (50.7) ^a mL/min | CL/F ([4]; 2,000 µg BID, Day 14, N=9): 652 (39.0) mL/min | Racc ([4]; 2,000 µg BID, Day 14, N=9): 6.28 (19.5) | CL/F ([4]; 2,400 µg BID, Day 14, n=8): 646 (37.0) ^a mL/min | Racc ([4]; 2,400 µg BID, Day 14, n=8): 5.47 (36.6) ^a | AUC(0-t) ([4]; 1200 µg, AUC0–12 h, 1,200 µg BID, Day 14, N=9): 34 ng·h/mL | Tmax ([4]; 1200 µg, tmax, 1,200 µg BID, Day 14, N=9): 1.6 h | AUC(0-t) ([4]; 2000 µg, AUC0–12 h, 2,000 µg BID, Day 14, N=9): 51.1 ng·h/mL | Tmax ([4]; 2000 µg, tmax, 2,000 µg BID, Day 14, N=9): 1.5 h
